In ChEMBL document CHEMBL4028864 (J Med Chem, 2017):

How the values were obtained:
[1] = system: HCT-116; assay: Antiproliferative activity against human HCT116 cells after 72 hrs by MTT assay; type: functional, cell-based; details: HCT-116, 72 h
[2] = molecular target: T1, Protein deacetylase HDAC6 (Homo sapiens, UniProt Q9UBN7); assay: Inhibition of N-terminal GST tagged human HDAC6 (1 to 1215 residues) expressed in baculovirus infected insect cells using RHKKAc as substrate in presence of ATP
T1 sequence (Q9UBN7 whole entry): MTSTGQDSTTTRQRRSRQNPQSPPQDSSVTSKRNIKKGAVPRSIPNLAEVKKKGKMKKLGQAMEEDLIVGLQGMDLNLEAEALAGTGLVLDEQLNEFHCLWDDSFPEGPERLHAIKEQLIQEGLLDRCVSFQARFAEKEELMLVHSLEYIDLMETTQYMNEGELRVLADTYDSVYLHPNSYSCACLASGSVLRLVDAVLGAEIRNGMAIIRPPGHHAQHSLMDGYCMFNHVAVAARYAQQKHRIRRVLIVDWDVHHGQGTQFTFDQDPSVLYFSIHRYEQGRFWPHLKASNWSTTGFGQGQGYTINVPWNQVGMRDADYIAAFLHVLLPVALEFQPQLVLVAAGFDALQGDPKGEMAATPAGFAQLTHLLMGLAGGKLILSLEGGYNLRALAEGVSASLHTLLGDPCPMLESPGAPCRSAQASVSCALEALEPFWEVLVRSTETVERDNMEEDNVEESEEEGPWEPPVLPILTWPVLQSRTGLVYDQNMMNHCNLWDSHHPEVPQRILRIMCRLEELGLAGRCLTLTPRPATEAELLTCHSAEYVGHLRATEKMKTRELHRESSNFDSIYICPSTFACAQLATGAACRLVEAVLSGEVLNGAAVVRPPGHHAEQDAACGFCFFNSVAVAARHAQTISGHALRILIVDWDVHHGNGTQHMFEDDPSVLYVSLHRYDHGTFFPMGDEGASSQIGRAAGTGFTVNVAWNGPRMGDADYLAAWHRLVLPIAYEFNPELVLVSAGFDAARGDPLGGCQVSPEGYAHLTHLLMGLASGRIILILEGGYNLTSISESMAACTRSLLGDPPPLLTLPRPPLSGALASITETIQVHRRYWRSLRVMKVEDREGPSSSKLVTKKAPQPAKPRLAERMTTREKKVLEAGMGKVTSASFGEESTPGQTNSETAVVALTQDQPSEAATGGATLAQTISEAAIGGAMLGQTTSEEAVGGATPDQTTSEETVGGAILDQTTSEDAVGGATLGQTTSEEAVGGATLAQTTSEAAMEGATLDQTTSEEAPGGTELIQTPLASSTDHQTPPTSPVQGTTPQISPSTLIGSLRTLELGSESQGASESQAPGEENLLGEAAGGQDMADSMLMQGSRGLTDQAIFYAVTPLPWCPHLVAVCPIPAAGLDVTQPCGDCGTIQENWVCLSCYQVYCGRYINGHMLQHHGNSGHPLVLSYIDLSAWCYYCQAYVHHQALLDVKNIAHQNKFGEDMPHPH

[3] = system: HEL 92.1.7; assay: cells; type: functional, cell-based; details: Homo sapiens, HEL 92.1.7, 36 h
[4] = system: MDA-MB-231; assay: cells; type: functional, cell-based; details: Homo sapiens, MDA-MB-231, 72 h
[5] = molecular target: Histone deacetylase 1 (Homo sapiens, UniProt Q13547); assay: Inhibition of C-terminal FLAG His tagged full length human recombinant HDAC1 (1 to 482 residues) expressed in baculovirus infected sf21 cells using RHKKAc as substrate in presence of ATP
[6] = system: Jurkat; assay: cells; type: functional, cell-based; details: Homo sapiens
[7] = molecular target: T2, Tyrosine-protein kinase JAK2 (Homo sapiens, UniProt O60674); assay: Inhibition of human JAK2 using poly[Glu:Tyr] as substrate in presence of [gamma-33P]-ATP
[8] = system: PC-3; assay: cells; type: functional, cell-based; details: Homo sapiens, PC-3, 72 h
[9] = molecular target: T2, Tyrosine-protein kinase JAK2; assay: Binding affinity to N-terminal His tagged human recombinant JAK2 (1014 to 1132 residues) expressed in Escherichia coli after 300 mins by LC/MS analysis; details: read-out: Kd(app)
Procedure, shortened: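 JAK2 in Tris/glycerol/urea storage buffer was exchanged into sodium phosphate/NaCl pH 7.5 and immobilized on periodate-oxidized diol silica (Schiff base, NaBH3CN, 116 h, 4 °C), then packed into a 35 × 0.5 mm column. Compounds were run at 10 μM final (50 μM for one analyte) in 20 mM ammonium acetate pH 6.8 at 20 μL/min. Detection was by SIM [M+H]+, with DMSO as void marker. Retention time was taken from the EIC peak apex, n = 3, with runs up to 300 min.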

[10] = system: HL-60; assay: Antiproliferative activity against human HL60 cells; type: functional, cell-based
[11] = system: MCF7; assay: cells; type: functional, cell-based; details: Homo sapiens, MCF7, 72 h
[12] = system: MOLM-14; assay: Antiproliferative activity against human MOLM14 cells assessed as cell viability at 10 uM after 48 hrs by CellTiter-Glo luminescent assay relative to control; type: functional
[13] = system: MV4-11; assay: Antiproliferative activity against human MV4-11 cells assessed as cell viability at 10 uM after 48 hrs by CellTiter-Glo luminescent assay relative to control; type: functional
[14] = system: OPM-2; assay: Antiproliferative activity against human OPM2 cells assessed as cell viability at 10 uM after 48 hrs by CellTiter-Glo luminescent assay relative to control; type: functional
[15] = system: KMS-12-BM; assay: Antiproliferative activity against human KMS-12-BM cells assessed as cell viability at 10 uM after 48 hrs by CellTiter-Glo luminescent assay relative to control; type: functional

T2 sequence (O60674 whole entry): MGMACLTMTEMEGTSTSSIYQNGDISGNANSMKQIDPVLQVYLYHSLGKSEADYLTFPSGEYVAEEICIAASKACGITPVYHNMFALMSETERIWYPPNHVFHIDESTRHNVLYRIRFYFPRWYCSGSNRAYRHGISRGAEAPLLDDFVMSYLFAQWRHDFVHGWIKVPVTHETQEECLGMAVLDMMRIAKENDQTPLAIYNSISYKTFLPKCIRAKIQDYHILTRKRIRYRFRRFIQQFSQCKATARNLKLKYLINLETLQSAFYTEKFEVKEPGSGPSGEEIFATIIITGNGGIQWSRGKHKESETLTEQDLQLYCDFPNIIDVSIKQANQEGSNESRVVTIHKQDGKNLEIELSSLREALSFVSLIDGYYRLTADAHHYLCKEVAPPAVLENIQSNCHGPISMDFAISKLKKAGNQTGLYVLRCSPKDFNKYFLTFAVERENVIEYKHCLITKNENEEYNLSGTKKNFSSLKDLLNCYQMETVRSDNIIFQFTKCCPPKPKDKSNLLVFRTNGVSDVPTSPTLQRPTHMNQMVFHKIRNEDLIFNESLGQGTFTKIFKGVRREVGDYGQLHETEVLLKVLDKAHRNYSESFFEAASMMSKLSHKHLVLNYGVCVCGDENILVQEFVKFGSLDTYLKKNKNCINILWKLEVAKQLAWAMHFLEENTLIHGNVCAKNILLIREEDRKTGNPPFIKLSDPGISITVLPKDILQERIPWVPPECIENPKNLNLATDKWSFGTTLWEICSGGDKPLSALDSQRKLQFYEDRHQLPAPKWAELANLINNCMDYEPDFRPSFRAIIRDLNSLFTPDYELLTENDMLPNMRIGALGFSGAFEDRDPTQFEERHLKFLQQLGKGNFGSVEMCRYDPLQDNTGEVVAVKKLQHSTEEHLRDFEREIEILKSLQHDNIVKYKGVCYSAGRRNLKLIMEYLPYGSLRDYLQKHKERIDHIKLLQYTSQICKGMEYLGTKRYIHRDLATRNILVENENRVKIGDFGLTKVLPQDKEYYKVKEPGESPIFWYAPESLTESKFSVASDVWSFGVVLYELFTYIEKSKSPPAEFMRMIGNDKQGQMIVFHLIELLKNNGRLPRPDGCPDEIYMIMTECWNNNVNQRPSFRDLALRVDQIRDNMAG
Histone deacetylase 1, sequence (Q13547 whole entry, the tested form may be a part): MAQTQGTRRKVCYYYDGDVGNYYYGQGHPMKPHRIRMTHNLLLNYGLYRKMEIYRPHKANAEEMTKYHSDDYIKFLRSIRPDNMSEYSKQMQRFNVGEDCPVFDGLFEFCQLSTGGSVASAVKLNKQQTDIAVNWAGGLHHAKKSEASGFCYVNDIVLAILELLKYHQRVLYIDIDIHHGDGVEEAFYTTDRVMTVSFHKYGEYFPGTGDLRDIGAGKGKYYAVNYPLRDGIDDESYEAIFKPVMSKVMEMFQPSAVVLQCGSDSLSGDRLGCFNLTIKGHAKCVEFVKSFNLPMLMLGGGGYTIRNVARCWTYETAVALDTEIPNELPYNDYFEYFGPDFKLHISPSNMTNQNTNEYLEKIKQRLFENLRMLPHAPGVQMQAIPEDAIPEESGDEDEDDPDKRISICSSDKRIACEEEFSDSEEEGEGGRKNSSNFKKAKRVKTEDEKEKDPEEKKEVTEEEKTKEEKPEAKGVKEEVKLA

Question: Which results are given for O=C(/C=C/c1ccc(NCCCn2cc(-c3ncnc4[nH]ccc34)cn2)cc1)NO?
Answer: IC50 [1]: 25.3 µM; IC50 [2]: 0.148 µM; IC50 [3]: > 4 µM; IC50 [4]: 13.3 µM; IC50 [5]: 2.65 µM; IC50 [6]: > 4 µM; IC50 [7]: 0.502 µM; IC50 [8]: 17 µM; Kd [9]: 0.2 µM; IC50 [10]: > 10 µM; IC50 [11]: 14.4 µM

Question: N#CC[C@H](C1CCCC1)n1cc(-c2ncnc3[nH]ccc23)cn1 [RUXOLITINIB] was tested. Which Activity [12] did it give?
Answer: 73%

Question: What about the Activity [13] of the same compound?
Answer: 52%

Question: And the Activity [14]?
Answer: 74%

Question: What about the Activity [15] of the same compound?
Answer: 59%
